The EternaBench riboswitch data

System: MS2 coat protein
Experiment: apparent Kd, MS2 coat protein; higher = weaker binding; RNA-MaP array; FMN 200 µM where present
Method in brief: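 Designs were transcribed by stalled E. coli RNA polymerase on Illumina sequencing-chip clusters. They were titrated with SNAP-549-labelled MS2 coat protein from 0.7 or 1.5 nM, doubling to 3 µM, in 100 mM Tris-HCl pH 7.5, 80 mM KCl, 4 mM MgCl2, BSA, DTT, yeast tRNA and Tween-20, without and then with constant ligand. The apparent Kd is the median of filtered per-cluster fits after normalisation of green signal to red-channel RNA signal and control-cluster median Fmax.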

[1] = designed as: ON switch for flavin mononucleotide, no ligand
[2] = ligand present: flavin mononucleotide, designed as: ON switch for flavin mononucleotide
[3] = designed as: OFF switch for flavin mononucleotide, no ligand
[4] = ligand present: flavin mononucleotide, designed as: OFF switch for flavin mononucleotide

Sequence | apparent Kd [1] [nM] | apparent Kd [2] [nM] | apparent Kd [3] [nM] | apparent Kd [4] [nM]
UAGGACUUCGUAGGAUAUGUAUUUGAUUUCUACAUGAGGAUCACCCAUGUUUGCAUUUUUUUUUGACAGAAGGACGUGGUCCUA | 16.8 | 13.2 | – | –
CCUCGACAUGAGGAUCACCCAUGUAAGGAUAUUCUAGGACGUGUUUUUCGUAGCUUUAGAAGAAGGUGCAGGUU | – | – | 49.5 | 175
UUAGUUUUGCAAGGAUAUGUUUAUUUAUAGUUGCCUCUUACAUGAGGAUCACCCAUGUUUUACUUACAGAAGGUGCAAUGAUUU | – | – | 165 | 416
ACAAGAUCAGGAUAUACAUGAGGAUCACCCAUGUUUAUCAAAAAGGGACUUUCUUUAUGUAGAAGGGAUCUUGU | – | – | 72.8 | 70.1
UAUUACCUAGGAUAUACAUGAGGAUCACCCAUGUCACGGGUCAACUUGUCCUAUGCGUGUAGAAGGAGGGACCC | – | – | 19.8 | 21.3
CGCUACACCCAGAAGGACAUGAGGAUCACCCAUGUAGGAUAUGGGAGACACAGUCCCAUGUAGAGAAAUUACGCUAGUGUAGCG | – | 79 | – | –
UCUCGAUGUGUAGGAUAUCUGAUCACUAUGACAAGAGAAGGGCACAUGAGGAUCACCCAUGUGGAGGACCACUGGUUCAGAUUA | – | – | 35.8 | 64.9
UUAGCAACAUGAGGAUCACCCAUGUAGGAUAUCGCUAUUGUAAUCAUGAAACAUGAUUACAAUAGCGAGAAGGACAUAUGCUAC | – | – | 11.2 | 12.1
ACACACCCAUGAGGUCCCUCCACAUGAGGAUCACCCAUGUGCAGAAGGUACGGCACGGUGUGCGGUAAGGAUAUGUACAAGUAA | – | – | 6.08 | 7.71
ACUUACUGAGGAUAUACAUAGAUUUACAUGAGGAUCACCCAUGUUCCUCUAUGUAUAAAUGUAGAAGGCAGAAGAA | – | – | 16.6 | 59.1
CUAAUGUGAGGAUAUGGUGUUGAUCACAGGAAAAAGAUUCUCCAGAAGGCACAUGAGGAUCACCCAUGUAGUGA | – | – | 65.6 | 175
CCCUCACAUGAGGAUCACCCAUGUUAGGAUAUCCACCGUUGAUGGUGCCGAAUCGGUAGGAGAAGGAACAUACA | – | – | 23.2 | 54.6
ACCUUACAUGAGGAUCACCCAUGUCAGGAUAUCUCGGACAGCUGAAAACCAGCCGUCCAGAGAAGGGACGAGGA | – | – | 13.4 | 14.4
GGCUACGUUUCGUAGCAGUGUCAUCGAGAAGGCCCUGACAUGAGGAUCACCCAUGUUGUUACAUGGGAGGAUAUCGAUGAUACG | 12.1 | 4.96 | – | –
GUGUUGUCAGGAUAUCUUACAUAACUAUCGUUGUUACCAUUGGAGAAGGGACAUGAGGAUCACCCAUGUUAUCC | – | – | 22.3 | 23.7
GCGUAUGAGCAGGAUAUCCGACGGGAAUCCAAAGGAGAAGGGCUCACAUGAGGAUCACCCAUGUGGUCCUAAAC | – | – | 20.2 | 101
UAUUUGUGAGGAUAUGAGUCGUAGAACAAUAGUACUACGUCUCAGAAGGCACAUGAGGAUCACCCAUGUACCUC | – | – | 17.9 | 122
UAAAAUCAUGUAGGAUAUGCGUGGCGAAGCUAUGCAGAAGGACAUGAGGAUCACCCAUGUCUUACUGUGCGUACACAGUUAAAG | – | – | 16.7 | 79.5
UUACAGUACAGGUAGGAUAUGUAGGGUGGUACAUGAGGAUCACCCAUGUAUCCACCCUUCGAACGGCAGAAGGGCCCGUCACUGC | 22 | 15.4 | – | –
AAUAACAGAGGAUAUACUAUUUUAUGUAUUUAUUAUUUUGAACAUGAGGAUCACCCAUGUAGAAGGCUGAAUGA | – | – | 26.4 | 22
AUGGACAGCAUAGACACAUAGUAACGAGAAGGUACACAUGAGGAUCACCCAUGUACAGUCAGAAGUAAGGAUAUUGAAUGGUAG | 36.4 | 27.4 | – | –
UAUUACCUAGGAUAUACAUGAGGAUCACCCAUGUCACGGGUCAACUUGUCCUACGCGUGUAGAAGGAGGGACCC | – | – | 21 | 21.4
AGUGCCUCGAGAGGAUAUAUACAUGAGGAUCACCCAUGUAACGAGGUGGAAACACCUCGAAAUGUAUAGAAGGCUCGAGGCACA | – | – | 28.4 | 50
AUCAUGUAAGGAUAUCUUAUAUGGAUCGAAAGAUCAAGUUAAGAGAAGGUACAUGAGGAUCACCCAUGUAUAAC | – | – | 21.2 | 27.2
AUAGCAUACCGAGGAUAUUCAUAUAAUAAAUAAACAUGAGGAUCACCCAUGUGGCGAAAGCCUAGGGAGAAGGCGGAAUGCUAU | 204 | 24.1 | – | –
UUCAUGUGAGGAUAUAAAAGGAAGGUGGUAUCUAUCAACAAUUAGAAGGCACAUGAGGAUCACCCAUGUCUGAA | – | – | 67 | 60.9
UUAAAUCAUGUAGGAUAUGCAUGGCGAAGCUACGCAGAAGGACAUGAGGAUCACCCAUGUUCUAGCUACCGAGUUCGGUGGCAA | – | – | 20.2 | 83.8
CCAUCAGCGAACGAUACGGUUGGACAUGAGGAUCACCCAUGUAGAAGGACAGGAGAAUAACGGCUGUAGGAUAUACAUUUAGUG | – | – | 40.7 | 33.9
